# Test results taken from the M2OR odorant receptor database.
# Tests used:
# Details in all cases: stereoisomer not certain
# UniProt L7MU75 = target: T1, UniProt L7MU75
# T1 sequence (whole entry): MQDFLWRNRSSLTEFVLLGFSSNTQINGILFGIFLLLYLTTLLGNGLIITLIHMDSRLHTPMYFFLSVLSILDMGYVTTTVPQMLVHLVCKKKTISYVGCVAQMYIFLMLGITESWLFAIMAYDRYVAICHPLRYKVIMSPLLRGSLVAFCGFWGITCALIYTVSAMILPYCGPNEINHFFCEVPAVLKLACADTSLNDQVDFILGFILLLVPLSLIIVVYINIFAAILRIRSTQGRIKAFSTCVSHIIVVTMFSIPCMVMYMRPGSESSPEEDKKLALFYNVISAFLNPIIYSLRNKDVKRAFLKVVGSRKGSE
# In short: (§1)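 Each receptor–molecule pair is labelled responsive or non-responsive (inactive) according to whether the original authors judged the measured signal statistically different from baseline. The data were taken from the main text and supplementary material of published papers and checked for typos and inconsistencies. Assay methods differed by source, with transient luciferase assays in mammalian cell lines being common.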
# UniProt L7N210 = target: T2, UniProt L7N210
# T2 sequence (whole entry): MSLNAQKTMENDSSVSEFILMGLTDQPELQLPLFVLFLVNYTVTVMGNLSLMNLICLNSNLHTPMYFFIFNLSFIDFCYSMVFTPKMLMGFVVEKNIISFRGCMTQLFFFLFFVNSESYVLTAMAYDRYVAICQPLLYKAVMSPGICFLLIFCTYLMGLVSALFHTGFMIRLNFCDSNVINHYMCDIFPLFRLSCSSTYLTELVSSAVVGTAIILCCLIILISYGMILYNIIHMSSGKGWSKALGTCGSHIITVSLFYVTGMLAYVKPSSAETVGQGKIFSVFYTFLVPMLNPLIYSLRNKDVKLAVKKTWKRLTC
# In short: as §1
# UniProt Q3KPB0 = target: T3, UniProt Q3KPB0
# T3 sequence (whole entry): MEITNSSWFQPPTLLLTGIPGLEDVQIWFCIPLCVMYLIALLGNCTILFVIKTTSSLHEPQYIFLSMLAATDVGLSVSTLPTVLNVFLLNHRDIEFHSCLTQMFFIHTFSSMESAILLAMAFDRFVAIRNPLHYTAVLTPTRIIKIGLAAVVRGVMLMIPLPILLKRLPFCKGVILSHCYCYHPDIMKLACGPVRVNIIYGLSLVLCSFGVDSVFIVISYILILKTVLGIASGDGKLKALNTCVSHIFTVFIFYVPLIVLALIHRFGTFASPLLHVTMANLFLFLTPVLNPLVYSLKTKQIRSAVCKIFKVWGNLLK
# In short: as §1
# UniProt Q3U0P3 = target: T4, UniProt Q3U0P3
# T4 sequence (whole entry): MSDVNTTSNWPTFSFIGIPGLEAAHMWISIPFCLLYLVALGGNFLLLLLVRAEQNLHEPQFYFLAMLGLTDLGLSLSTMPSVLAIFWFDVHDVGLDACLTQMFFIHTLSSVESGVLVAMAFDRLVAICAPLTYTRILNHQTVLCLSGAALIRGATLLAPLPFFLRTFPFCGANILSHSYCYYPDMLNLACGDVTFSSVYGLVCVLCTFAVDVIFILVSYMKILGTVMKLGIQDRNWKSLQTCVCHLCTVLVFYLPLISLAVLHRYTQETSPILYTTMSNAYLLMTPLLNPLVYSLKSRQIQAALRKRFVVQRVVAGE
# In short: as §1
# UniProt Q7TQU8 = target: T5, UniProt Q7TQU8
# T5 sequence (whole entry): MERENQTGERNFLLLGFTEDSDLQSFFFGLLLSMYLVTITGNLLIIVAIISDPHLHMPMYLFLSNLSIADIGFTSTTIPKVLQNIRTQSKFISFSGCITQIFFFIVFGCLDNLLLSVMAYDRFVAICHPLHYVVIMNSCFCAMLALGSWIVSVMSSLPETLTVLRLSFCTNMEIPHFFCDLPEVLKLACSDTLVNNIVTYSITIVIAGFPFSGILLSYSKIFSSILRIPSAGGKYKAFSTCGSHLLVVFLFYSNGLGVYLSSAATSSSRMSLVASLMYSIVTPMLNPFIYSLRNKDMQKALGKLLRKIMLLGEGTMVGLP
# In short: as §1
# UniProt Q7TQV4 = target: T6, UniProt Q7TQV4
# T6 sequence (whole entry): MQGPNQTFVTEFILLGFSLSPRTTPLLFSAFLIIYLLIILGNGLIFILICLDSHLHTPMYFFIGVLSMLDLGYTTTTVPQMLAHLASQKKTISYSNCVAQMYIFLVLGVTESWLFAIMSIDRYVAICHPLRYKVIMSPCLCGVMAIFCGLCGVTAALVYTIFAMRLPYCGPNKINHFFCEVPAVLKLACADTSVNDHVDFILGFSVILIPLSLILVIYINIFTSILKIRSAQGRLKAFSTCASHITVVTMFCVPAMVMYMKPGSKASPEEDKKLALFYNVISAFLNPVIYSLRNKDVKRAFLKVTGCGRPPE
# In short: as §1
# 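Also: active if original authors judged signal statistically different from baseline.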
Structure (SMILES),odorant receptor agonist call (UniProt L7MU75),odorant receptor agonist call (UniProt L7N210),odorant receptor agonist call (UniProt Q3KPB0),odorant receptor agonist call (UniProt Q3U0P3),odorant receptor agonist call (UniProt Q7TQU8),odorant receptor agonist call (UniProt Q7TQV4)
CCCCCCCCO,inactive,inactive,inactive,inactive,inactive,inactive
CCCCCCC(C)=O,inactive,inactive,inactive,inactive,inactive,inactive
CCC(=O)C(=O)CC,inactive,inactive,inactive,inactive,inactive,inactive
CCCCCCCCC(=O)O,inactive,inactive,inactive,inactive,inactive,inactive
CC(=O)Oc1ccccc1,inactive,inactive,inactive,inactive,inactive,inactive
CCCCCCO,inactive,inactive,inactive,inactive,inactive,inactive
CC(=O)OCC=C(C)C,inactive,inactive,inactive,inactive,inactive,active
O=C(c1ccccc1)c1ccccc1,active,inactive,inactive,inactive,inactive,inactive
CC(=O)OCc1ccccc1,inactive,inactive,inactive,inactive,inactive,inactive
COc1cc(C(=O)O)ccc1O,inactive,inactive,inactive,inactive,inactive,inactive
c1ccccc1,inactive,inactive,inactive,inactive,inactive,inactive
CCSSCC,inactive,inactive,inactive,inactive,inactive,–
CCCCCC1=C(C)CCC1=O,inactive,inactive,inactive,inactive,inactive,inactive
CCCCCCCCS,inactive,inactive,inactive,inactive,inactive,inactive
CCCCC(=O)CC,inactive,inactive,inactive,inactive,inactive,inactive
O=C(O)CCCCCBr,inactive,inactive,inactive,inactive,inactive,–
CCCCCCCCCO,inactive,inactive,inactive,inactive,inactive,inactive
CC12CCC(CC1=O)C2(C)C (configuration not stated),inactive,inactive,inactive,inactive,inactive,inactive
CCc1ccccc1O,inactive,inactive,inactive,inactive,inactive,–
CCCCCCCO,inactive,inactive,inactive,inactive,inactive,inactive
